{"source": "paper PMC7115534", "about": "(Peptides, 2009)", "key": {"Reovirus-1": {"test_system": "Reovirus-1", "test": "Antiviral activity in Vero cells, reovirus-1", "assay_type": "cell-based", "details": "read-out: EC50 Reovirus-1"}, "Sindbis virus": {"test_system": "Sindbis virus", "test": "Antiviral activity in Vero cells, Sindbis virus", "assay_type": "cell-based", "details": "read-out: EC50 Sindbis virus"}, "Punta Toro virus": {"test_system": "Punta Toro virus", "test": "Antiviral activity in Vero cells, Punta Toro virus", "assay_type": "cell-based", "details": "read-out: EC50 Punta Toro virus"}, "Vero cells": {"test_system": "Vero cells", "details": "microscopic alteration of cell morphology"}, "Para-influenza-3 virus": {"test_system": "Para-influenza-3 virus", "test": "Antiviral activity in Vero cells, para-influenza-3", "assay_type": "cell-based", "details": "read-out: EC50 Para-influenza-3 virus"}, "in vitro": {"test": "in vitro", "details": "dog"}, "MDCK cells": {"test_system": "MDCK cells", "details": "microscopic alteration of cell morphology"}, "Influenza B": {"test_system": "Influenza B", "test": "Anti-influenza B activity in MDCK cells", "assay_type": "cell-based", "details": "Influenza B virus"}, "[1]": {"test_system": "Clematis montana lectin (CML)", "test": "Hemagglutination inhibition assay", "assay_type": "biochemical", "how_it_was_run": "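Sugars were serially diluted 2-fold and mixed with an equal volume of lectin at 8 hemagglutination units. After 30 min at room temperature, 2% rabbit erythrocyte suspension was added in U-bottom wells. Plates were read after 1 h. The endpoint was the minimum sugar concentration in the final mixture giving complete inhibition; lectin dilutions were made in 0.15 M NaCl.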"}, "L929 cells": {"test_system": "L929 cells", "test": "Effect of carbohydrates and caspase inhibitors on CML-induced L929 cell death", "assay_type": "cell-based, murine", "details": "24 h; for effect of carbohydrate pre-incubation on CML-induced L929 cell death: 1 pM CML pre-incubated with sugar at 37 °C for 30 min, MTT; for effect of caspase inhibitor on CML-induced L929 apoptosis: 20 μM, 1 h prior to CML", "how_it_was_run": "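Murine L929 fibroblasts in DMEM with 10% FBS and nonessential amino acids at 37 °C, 5% CO2, were seeded at 1 × 10^5 cells/well for 24 h. Caspase inhibitors (pan-caspase z-VAD-fmk, caspase-3 z-DEVD-fmk, caspase-8 z-IETD-fmk; 20 μmol/l) were added 1 h before lectin, then cells were incubated 24 h. MTT was read at 490 nm as % growth inhibition versus control and blank; n = 5.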"}, "HIV-1 (IIIB)": {"test_system": "HIV-1 (IIIB)", "details": "CEM cells; cited from earlier work"}, "HIV-2 (strain ROD)": {"test_system": "HIV-2 (strain ROD)", "details": "CEM cells; cited from earlier work"}, "[2]": {"details": "read-out: Antiviral EC50 Influenza B MTS"}, "[3]": {"details": "read-out: Antiviral EC50 Influenza B Visual CPE Score"}}, "note": "Where two headings read alike, the source gives them in different places. Where a SMILES comes first, the peptide text is derived from it. The star is where a group is joined. Cbz = O=C(OCc1ccccc1)*; CH2F = FC*", "data": [{"compound": "Nc1ncnc2c1ncn2C[C@H](O)CO", "note": "[(S)-DHPA]", "values": [{"measurement": "EC50", "setting": "Reovirus-1", "result": "> 250", "unit": "µM"}, {"measurement": "EC50", "setting": "Sindbis virus", "result": "> 250", "unit": "µM"}, {"measurement": "EC50", "setting": "Punta Toro virus", "result": "> 250", "unit": "µM"}, {"measurement": "Minimum cytotoxic concentration", "setting": "Vero cells", "result": ">250", "unit": "µM"}, {"measurement": "EC50", "setting": "Para-influenza-3 virus", "result": "> 250", "unit": "µM"}]}, {"compound": "NC12CC3CC(CC(C3)C1)C2", "note": "[Amantadine]", "values": [{"measurement": "CC50", "setting": "in vitro", "result": "> 1000", "unit": "µM"}, {"measurement": "Cytotoxicity Minimum cytotoxic concentration", "setting": "MDCK cells", "result": ">1000", "unit": "µM"}, {"measurement": "EC50", "setting": "Influenza B; [2]", "result": "> 1000", "unit": "µM"}, {"measurement": "EC50", "setting": "Influenza B; [3]", "result": "> 1000", "unit": "µM"}]}, {"compound": "OC[C@H]1O[C@H](O[C@@H]2C(O)O[C@H](CO)[C@@H](O)[C@@H]2O)[C@@H](O)[C@@H](O)[C@@H]1O", "note": "(stereo partly drawn) [Man-a(1,2)-Man]", "values": [{"measurement": "inhibition of CML agglutination of rabbit erythrocytes (in words)", "setting": "[1]", "result": "slightly inhibitory"}]}, {"compound": "OC[C@H]1O[C@H](O[C@H]2[C@H](O)[C@@H](CO)OC(O)[C@H]2O)[C@@H](O)[C@@H](O)[C@@H]1O", "note": "(stereo partly drawn) [Man-a(1,3)-Man]", "values": [{"measurement": "inhibition of CML agglutination of rabbit erythrocytes (in words)", "setting": "[1]", "result": "slightly inhibitory"}]}, {"compound": "OC[C@H]1O[C@H](OC[C@H]2OC(O)[C@@H](O)[C@@H](O[C@H]3O[C@H](CO)[C@@H](O)[C@H](O)[C@@H]3O)[C@@H]2O)[C@@H](O)[C@@H](O)[C@@H]1O", "note": "(stereo partly drawn) [Man-a(1,3:1,6)-mannotriose]", "values": [{"measurement": "Minimum inhibitory concentration (MIC)", "setting": "[1]; complete inhibition of 8 hemagglutination units of CML, rabbit erythrocytes", "result": 2500, "unit": "µM"}, {"measurement": "effect of carbohydrate pre-incubation on CML-induced L929 cell death", "setting": "L929 cells", "result": "the cell inhibitory ratio was abruptly decreased"}]}, {"compound": "OC[C@H]1O[C@H](OC[C@H]2OC(O)[C@@H](O)[C@@H](O)[C@@H]2O)[C@@H](O)[C@@H](O)[C@@H]1O", "note": "(stereo partly drawn) [Man-a(1,6)-Man]", "values": [{"measurement": "inhibition of CML agglutination of rabbit erythrocytes (in words)", "setting": "[1]", "result": "slightly inhibitory"}, {"measurement": "effect of carbohydrate pre-incubation on CML-induced L929 cell death", "setting": "L929 cells", "result": "slightly more effective inhibitor than Man-a(1,3:1,6)-mannotriose"}]}, {"compound": "CCC(CC)O[C@@H]1C=C(C(=O)O)C[C@H](N)[C@H]1NC(C)=O", "note": "[Oseltamivir Carboxylate]", "values": [{"measurement": "CC50", "setting": "in vitro", "result": "> 100", "unit": "µM"}, {"measurement": "Cytotoxicity Minimum cytotoxic concentration", "setting": "MDCK cells", "result": ">100", "unit": "µM"}, {"measurement": "EC50", "setting": "Influenza B; [2]", "result": 15, "unit": "µM"}, {"measurement": "EC50", "setting": "Influenza B; [3]", "result": 8, "unit": "µM"}]}, {"compound": "NC(=O)c1ncn([C@@H]2O[C@H](CO)[C@@H](O)[C@H]2O)n1", "note": "[Ribavirin]", "values": [{"measurement": "EC50", "setting": "Reovirus-1", "result": 250, "unit": "µM"}, {"measurement": "Cytotoxicity Minimum cytotoxic concentration", "setting": "MDCK cells", "result": ">100", "unit": "µM"}, {"measurement": "EC50", "setting": "Sindbis virus", "result": "> 250", "unit": "µM"}, {"measurement": "EC50", "setting": "Influenza B; [2]", "result": 4.3, "unit": "µM"}, {"measurement": "EC50", "setting": "Influenza B; [3]", "result": 9, "unit": "µM"}, {"measurement": "Minimum cytotoxic concentration", "setting": "Vero cells", "result": ">250", "unit": "µM"}]}, {"compound": "CC(N)C12CC3CC(CC(C3)C1)C2", "note": "(stereo not drawn) [Rimantadine]", "values": [{"measurement": "CC50", "setting": "in vitro", "result": 525, "unit": "µM"}, {"measurement": "Cytotoxicity Minimum cytotoxic concentration", "setting": "MDCK cells", "result": 1000, "unit": "µM"}, {"measurement": "EC50", "setting": "Influenza B; [2]", "result": "> 200", "unit": "µM"}, {"measurement": "EC50", "setting": "Influenza B; [3]", "result": "> 200", "unit": "µM"}]}, {"compound": "COC(=O)CC[C@H](NC(=O)[C@H](CC(=O)OC)NC(=O)OCc1ccccc1)C(=O)N[C@H](C(=O)N[C@@H](CC(=O)OC)C(=O)CF)C(C)C", "note": "[z-DEVD-fmk]", "values": [{"measurement": "effect of caspase inhibitor on CML-induced L929 apoptosis", "setting": "L929 cells", "result": "partially blocked apoptosis"}]}, {"compound": "CC[C@H](C)[C@H](NC(=O)OCc1ccccc1)C(=O)N[C@@H](CCC(=O)OC)C(=O)N[C@H](C(=O)N[C@@H](CC(=O)OC)C(=O)CF)[C@@H](C)O", "note": "[z-IETD-fmk] (Cbz-IE(OMe)TD(OMe)-CH2F)", "values": [{"measurement": "effect of caspase inhibitor on CML-induced L929 apoptosis", "setting": "L929 cells", "result": "partially blocked apoptosis"}]}, {"compound": "COC(=O)C[C@H](NC(=O)[C@H](C)NC(=O)[C@@H](NC(=O)OCc1ccccc1)C(C)C)C(=O)CF", "note": "[z-VAD-fmk] (Cbz-Val-Ala-Asp(OMe)-CH2F)", "values": [{"measurement": "effect of caspase inhibitor on CML-induced L929 apoptosis", "setting": "L929 cells", "result": "partially blocked apoptosis"}]}, {"compound": "Galanthus nivalis agglutinin [GNA]", "values": [{"measurement": "EC50 HIV-1", "setting": "HIV-1 (IIIB)", "result": 0.92, "unit": "mg/L"}, {"measurement": "EC50 HIV-2", "setting": "HIV-2 (strain ROD)", "result": 0.78, "unit": "mg/L"}]}, {"compound": "Lycoris radiate agglutinin [LRA]", "values": [{"measurement": "EC50 HIV-1", "setting": "HIV-1 (IIIB)", "result": 0.79, "unit": "mg/L"}, {"measurement": "EC50 HIV-2", "setting": "HIV-2 (strain ROD)", "result": 0.59, "unit": "mg/L"}]}, {"compound": "Scilla campanulata agglutinin [SCA]", "values": [{"measurement": "EC50 HIV-1", "setting": "HIV-1 (IIIB)", "result": 4.6, "unit": "mg/L"}, {"measurement": "EC50 HIV-2", "setting": "HIV-2 (strain ROD)", "result": 8, "unit": "mg/L"}]}, {"compound": "thyroglobulin: a glycoprotein", "values": [{"measurement": "inhibition of CML agglutination of rabbit erythrocytes (in words)", "setting": "[1]", "result": "inhibited the agglutination"}]}]}
